DNA FID counter: displaces DNA intercalator in HCV helicase counter-screen; AID 1845; DNA fluorescent intercalator displacement, fluorescence; inhibition, % at 7.9 µM; 290,000 compounds, 0.17% hits; in the data active = inhibition above about 37%;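 also: higher means more ethidium bromide displaced from hairpin DNA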
Rad51 HR inh: Rad51 (human) homologous recombination inhibition | AID 1385 | 200,000 compounds, 0.085% hits | hRad51 DNA strand exchange, fluorescence dequenching | inhibition, % at 10 µM | Q06609;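 active = inhibition above 40% at the single screening dose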
Target sequence (Q06609 whole entry, looked up): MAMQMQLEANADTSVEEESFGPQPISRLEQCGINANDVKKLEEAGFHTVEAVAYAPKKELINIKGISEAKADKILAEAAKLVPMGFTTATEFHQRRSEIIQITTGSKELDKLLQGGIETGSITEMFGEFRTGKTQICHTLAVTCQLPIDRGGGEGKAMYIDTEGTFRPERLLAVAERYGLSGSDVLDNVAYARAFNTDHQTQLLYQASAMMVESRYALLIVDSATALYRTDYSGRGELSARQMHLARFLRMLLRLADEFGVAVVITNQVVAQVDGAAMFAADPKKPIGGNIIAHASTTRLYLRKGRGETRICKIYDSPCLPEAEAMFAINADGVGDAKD
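System: human Rad51 nucleoprotein filaments preassembled on unlabelled ssDNA. Reagent: labelled 47-mer dsDNA for strand exchange. Schedule: 30-min compound preincubation and 15-min exchange, both room temperature. Measured by: FRET fluorescence dequenching, excitation 485 nm, emission 520 nm. Read-out: Fluorescence-based percent inhibition, control- and blank-normalised. Benchmarks: plate controls and plate blanks.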
RBBP9 inh: human RBBP9 hydrolase inhibition. recombinant RBBP9, FP-Rh probe fluorescence polarization. inhibition, % at 7.94 µM. 220,000 compounds, 0.2% hits;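 active = inhibition above the campaign mean of all tested compounds plus 3 SD, cut at about 14% in these data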
Target sequence (O75884 whole entry, looked up): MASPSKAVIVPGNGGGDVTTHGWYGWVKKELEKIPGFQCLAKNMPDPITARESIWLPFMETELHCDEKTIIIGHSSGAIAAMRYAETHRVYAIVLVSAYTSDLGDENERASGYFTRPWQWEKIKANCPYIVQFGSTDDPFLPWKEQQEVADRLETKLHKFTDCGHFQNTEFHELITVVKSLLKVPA
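Test system – recombinant human RBBP9 · Input – RBBP9 2.5 µM in dispensing solution, pre-mixing · Medium – Tris buffer pH 8.0, NaCl, Pluronic · Schedule – preincubation 30 min plus labeling 45 min at 25 °C · Measured by – fluorescence polarization · Measure – % inhibition · Controls – DMSO and no-protein wells · Replicates – one well per compound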
Wee1 stabilizer: blocks degradation of human Wee1 kinase; AID 1321; 220,000 compounds, 1.2% hits; P30291; HeLa Luc-Wee1K328M stability, luciferase luminescence; 100% = proteasome inhibitor MG132 effect; reporter increase, % at 5 µM;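 active = activation above the mean of all tested compounds plus 3 SD, set per screening run, cut at about 8.8% in these data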;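 also: cells exposed to compound for 20 h before luminescence read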
RBBP9 confirm: human RBBP9 inhibition, confirmation; shares compounds with RBBP9 inh; recombinant RBBP9, FP-Rh probe fluorescence polarization; inhibition, % at 7.94 µM; 410 compounds, 36% hits;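 active = inhibition above the hit cutoff derived for the primary screen, cut at about 15% in these data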
Of the large screens only hits and unclear results are named; the others gave an inactive call (follow-up assays come after a bar, where shown). This is a sample that favours compounds with a hit; in the whole collection about 1.2% have one here.

CC(=O)c1cc(C#N)c(Oc2ccc(Cl)cc2Cl)nc1C	none
O=C(CSc1nnc(-c2ccc3c(c2)OCO3)o1)Nc1ncc(C(F)(F)F)cc1Cl	none
CN(C)S(=O)(=O)c1cccc(NC(=S)N/N=C/c2ccc(O)c(O)c2O)c1	RBBP9 inh 32 | RBBP9 confirm 51
CC(=O)c1ccc(OC(=O)C2CC(=O)N(c3cccc(C)c3)C2)cc1 (configuration not stated)	RBBP9 inh 16 | RBBP9 confirm inactive
CN=c1scc(-c2ccccc2F)n1/N=C/c1ccc(O)c(O)c1O	RBBP9 inh 33 | RBBP9 confirm 59
Cc1nnc(SCC(=O)NC2CC2)s1	none (no result: Rad51 HR inh, RBBP9 inh, Wee1 stabilizer)
CCOC(=O)C(CCCCCOc1ccc([N+](=O)[O-])cc1)C(=O)OCC	RBBP9 inh 18 | RBBP9 confirm inactive
Cc1sc(NC(=O)CN2CCOCC2)c(C#N)c1C	none
COc1cc(C(=O)NCCCn2ccnc2)cc(OC)c1OC	RBBP9 inh 14 | RBBP9 confirm inactive
NC(=O)COC(=O)C12CC3CC(CC(O)(C3)C1)C2	RBBP9 inh 51 | RBBP9 confirm inactive
COC(=O)C1C(=O)OC(C)(C)C1C(C)C(=O)c1ccccc1 (configuration not stated)	RBBP9 inh 14 | RBBP9 confirm inactive
CN=c1scc(C)n1/N=C/c1ccc(O)cc1	none
COc1cc(OC)c2cc(C(=O)N/N=C/c3cccc(OC)c3O)[nH]c2c1	RBBP9 inh 16 (no result: Rad51 HR inh) | RBBP9 confirm 32
CN(C(=O)/C=C/c1ccco1)c1ccccc1C(=O)O	RBBP9 inh 17 (no result: Rad51 HR inh) | RBBP9 confirm inactive
CC(=O)Nc1ccc2cc3ccc(NC(C)=O)cc3nc2c1	DNA FID counter 56, RBBP9 inh 50 | RBBP9 confirm inactive
C=CCN=c1scc(C)n1/N=C/c1ccc(O)c(O)c1	RBBP9 inh 23 (no result: Rad51 HR inh) | RBBP9 confirm 24
COc1cccc(NC(=O)Cn2c(=O)n(-c3ccccc3)c(=O)c3oc4ccccc4c32)c1	RBBP9 inh 16 | RBBP9 confirm inactive
CSc1ccccc1C(=O)C1CCCN(Cc2c(C)n(C)n(-c3ccccc3)c2=O)C1 (configuration not stated)	none (no result: Rad51 HR inh)
COc1cc(-n2c(=O)c3ccccc3n(CC(=O)c3ccc(F)cc3)c2=O)cc(OC)c1OC	none
Cn1c(=N)n(CC(=O)c2ccc(Br)s2)c2ccccc21	none (no result: Rad51 HR inh)
CN=c1scc(-c2ccco2)n1/N=C/c1ccc(O)c(O)c1	RBBP9 inh 26 | RBBP9 confirm inactive
COC(=O)c1sc2nc(-c3ccco3)ccc2c1N	RBBP9 inh 22 | RBBP9 confirm 32
CS(=O)(=O)N(CC(=O)Nc1cccnc1)c1ccc2c(c1)OCO2	RBBP9 inh 14 | RBBP9 confirm inactive
O=c1c2ccccc2nc(/C=C/c2cccnc2)n1Cc1ccccc1	Rad51 HR inh 48, RBBP9 inh 15 | RBBP9 confirm 55
Fc1ccccc1Cc1nnc2n1N=C(c1ccc(Cl)cc1)CS2	none
COc1ccc(C(C2C(=O)CC(C)(C)CC2=O)C2C(=O)CC(C)(C)CC2=O)cc1	none
CCCCNC(=S)Nc1ccc2nc3n(c(=O)c2c1)CCCCC3	none
CCOC(=O)C1(Cc2ccc(OC)cc2)CCN(C(=O)c2cccc3nccnc23)CC1	RBBP9 inh 16 (no result: Rad51 HR inh) | RBBP9 confirm inactive
O=c1c2ccccc2[nH]c(=S)n1CCCN1CCOCC1	RBBP9 inh 15 | RBBP9 confirm inactive
COc1cccc(OCC(O)CN2CCC(C)CC2)c1 (configuration not stated)	none
O=C(Nc1ccc(N2CCOCC2)cc1)C1(c2ccc(Cl)cc2)CCC1	none
c1ccc(Cc2cc[n+](Cc3ccccn3)cc2)cc1	none
O=C(Nc1ccccc1)c1cccc(=O)o1	RBBP9 inh 17 | RBBP9 confirm inactive
Cn1c(N2CCOCC2)nc2c1c(=O)n(Cc1ccc(Cl)c(Cl)c1)c(=O)n2C	RBBP9 inh 18 | RBBP9 confirm inactive
O=C(c1ccccc1)c1nn(-c2ccc(Cl)cc2)cc1C(=O)c1cc2ccccc2oc1=O	none (no result: Rad51 HR inh)
CCOC(=O)N1CCN(C(=O)CCC(=O)c2ccc(OCC)cc2)CC1	none (no result: Rad51 HR inh, RBBP9 inh, Wee1 stabilizer)
COc1ccc(-c2cc3nc4ccccc4n3c(N)c2C#N)cc1	none
Cc1ccc(NCC(=O)N/N=C/c2cccn2C)cc1	RBBP9 inh 17 (no result: Rad51 HR inh) | RBBP9 confirm inactive
CN(C(=O)c1ccco1)c1ccccc1C(=O)O	none (no result: Rad51 HR inh, RBBP9 inh, Wee1 stabilizer)
O=Cc1cc(N=Nc2cccc(C(=O)O)c2)ccc1O	Rad51 HR inh 47, RBBP9 inh 18 | RBBP9 confirm inactive
CCCNC(=O)c1cn(CC)c2cc(N3CCN(C)CC3)c(F)cc2c1=O	none
Cc1cccc(N2CCN(CCCNC(=O)c3ccc(NC(=O)C4=CSCCO4)cc3)CC2C)c1 (configuration not stated)	none (no result: Rad51 HR inh, RBBP9 inh, Wee1 stabilizer)
Cc1cc(C(=O)NN=C2C3CC4CC(C3)CC2C4)c2ccccc2n1	RBBP9 inh 15 | RBBP9 confirm inactive
O=S(=O)(c1ccccc1)N1N=C(c2ccccc2)CC1c1ccccc1 (configuration not stated)	none (no result: Rad51 HR inh)
CC(C)COC(=O)NC1c2ccccc2Oc2ccccc21	none
CCOC(=O)C1=C(C)N(c2ccc(C)cc2)C(=O)/C1=C\c1ccc(O)c(OC)c1	RBBP9 inh 15 | RBBP9 confirm 29
O=C(NC(=S)NC1CCCCC1)c1ccccc1[N+](=O)[O-]	none (no result: Rad51 HR inh, RBBP9 inh, Wee1 stabilizer)
CCN(CC)S(=O)(=O)c1cccc(C(=O)N/N=C/c2ccc(O)c(O)c2O)c1	RBBP9 inh 18 | RBBP9 confirm 66
O=C1OC(/C(=C\Nc2cc(Cl)ccc2O)[N+](=O)[O-])c2ccccc21 (configuration not stated)	none
Cc1nonc1CC(=O)N1CCCC(C(=O)c2cccc(C(F)(F)F)c2)C1 (configuration not stated)	none (no result: Rad51 HR inh)
O=c1c2ccc(Cl)cc2[nH]c(=S)n1CCCN1CCOCC1	none
Cc1ccc2c(c1)c1cccc3c1n2CCN3CCC(N)=O	RBBP9 inh 17 | RBBP9 confirm inactive
O=S(=O)(c1cccs1)N1CN(Cc2ccco2)c2nc3ccccc3nc21	RBBP9 inh 34 | RBBP9 confirm inactive
Cc1[nH]c2ccccc2c1/C=N/NC(=O)c1cc(-c2ccccc2)n[nH]1	RBBP9 inh 19 | RBBP9 confirm 25
O=c1ccc2[n+]([O-])c3ccc(O)cc3oc-2c1	RBBP9 inh active | RBBP9 confirm inactive
CCCNC(=O)C1CCN(S(=O)(=O)c2cccc3nonc23)CC1	none
Cc1nc2ncccn2c1-c1csc(Nc2ccc(N(C)C)cc2)n1	RBBP9 inh 24 | RBBP9 confirm 21
Cc1nn(-c2ccccc2)c(C)c1CN	none
Cc1ccccc1OC(C)C(=O)Nc1cccnc1 (configuration not stated)	none (no result: Rad51 HR inh, RBBP9 inh, Wee1 stabilizer)
Cc1cc(N)ccc1-n1c(C)ccc1C	RBBP9 inh 31 | RBBP9 confirm inactive
